Assay results published in ChEMBL document CHEMBL1154741, “Radiosynthesis and radiopharmacological evaluation of cyclin-dependent kinase 4 (Cdk4) inhibitors” (Eur J Med Chem, 2010).
pIC50: −log10 of the molar value.

Assays:
[1] = biological target: Cyclin-dependent kinase 1 (Homo sapiens, UniProt P06493); test: Inhibition of CDK1
[2] = biological target: Cyclin-dependent kinase 4 (Homo sapiens, UniProt P11802); test: Inhibition of CDK4
[3] = biological target: Cyclin-dependent kinase 2 (Homo sapiens, UniProt P24941); test: Inhibition of CDK2
[4] = Stability in ethanol after 30 mins by HPLC; type: physicochemical; details: read-out: Stability
How it was run: (§1)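 50 kBq radiotracer was added to 1 mL of PBS (0.1 M, pH 7.4), ethanol, culture medium (RPMI + 10% FKS + 1% pen/strep) or fresh rat plasma and held at 37 °C for 30 min or 24 h. Samples were analysed by radio-HPLC on a C18 column with a Soerensen buffer (0.01 M, pH 7.4)/methanol gradient; intact tracer is reported as percent.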

[5] = Stability in cell culture medium after 24 hrs by HPLC; type: physicochemical; details: read-out: Stability; how it was run: as §1
Lung = test: Biodistribution in Wistar rat lung at 0.2 to 0.3 MBq, iv after 5 mins; type: ADME, organism-based; details: in vivo
How it was run: (§2)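 Normal male Wistar rats (180 ± 20 g) given a single iv tail-vein injection of 0.2–0.3 MBq radiotracer in solution containing 1% HSA. Under ether anaesthesia at 5 min p.i., blood was taken by heart puncture and the animals euthanized. Organs were removed, weighed and counted in a calibrated well counter. Results are SUV = (organ activity/organ weight)/(given activity/body weight); mean ± SD, n = 8.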

Kidney = test: Biodistribution in Wistar rat kidney at 0.2 to 0.3 MBq, iv after 5 mins; type: ADME, organism-based; details: in vivo; how it was run: as §2
[6] = Stability in Wistar rat plasma after 30 mins; type: ADME, cell-free; details: read-out: Stability; how it was run: as §1
[7] = Stability in Wistar rat plasma after 24 hrs; type: ADME, cell-free; details: read-out: Stability; how it was run: as §1
[8] = Stability in PBS buffer at pH7.4 after 24 hrs by HPLC; type: physicochemical; details: pH 7.4, read-out: Stability; how it was run: as §1
[9] = Stability in ethanol after 24 hrs by HPLC; type: physicochemical; details: read-out: Stability; how it was run: as §1
[10] = Lipophilicity log D at pH 7.4; type: physicochemical; details: buffer
FaDu = test: Cellular uptake in human FADU cells measured per mg of protein at 25 kBq after 1 hr; type: ADME, cell-based
How it was run: (§3)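 HT-29 cells in McCoy's 5A and FaDu cells in RPMI 1640, both with 10% FBS, were seeded at 5 × 10⁴ cells/well and left overnight. About 25 kBq radiotracer in 0.25 mL medium was added at 37 °C. Cells were washed three times with ice-cold PBS, lysed in 0.1 M NaOH/1% SDS and gamma-counted. Protein was measured by BCA; results are %ID/mg protein.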

Liver = test: Biodistribution in Wistar rat liver at 0.2 to 0.3 MBq, iv after 5 mins; type: ADME, organism-based; details: in vivo; how it was run: as §2
[11] = Stability in PBS buffer at pH7.4 after 30 mins by HPLC; type: physicochemical; details: pH 7.4, read-out: Stability; how it was run: as §1
HT-29 = test: Cellular uptake in human HT-29 cells measured per mg of protein at 25 kBq after 1 hr; type: ADME, cell-based; details: ht-29, 1 h; how it was run: as §3

Sequence of Cyclin-dependent kinase 4 (P11802 whole entry): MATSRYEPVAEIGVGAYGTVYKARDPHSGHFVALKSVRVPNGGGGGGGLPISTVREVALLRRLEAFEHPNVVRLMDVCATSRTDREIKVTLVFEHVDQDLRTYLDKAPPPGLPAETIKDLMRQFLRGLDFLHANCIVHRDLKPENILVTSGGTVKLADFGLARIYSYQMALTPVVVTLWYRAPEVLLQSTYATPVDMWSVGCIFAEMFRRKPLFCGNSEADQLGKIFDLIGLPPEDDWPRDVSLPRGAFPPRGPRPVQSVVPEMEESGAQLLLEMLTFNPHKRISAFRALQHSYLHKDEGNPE
Sequence of Cyclin-dependent kinase 1 (P06493 whole entry): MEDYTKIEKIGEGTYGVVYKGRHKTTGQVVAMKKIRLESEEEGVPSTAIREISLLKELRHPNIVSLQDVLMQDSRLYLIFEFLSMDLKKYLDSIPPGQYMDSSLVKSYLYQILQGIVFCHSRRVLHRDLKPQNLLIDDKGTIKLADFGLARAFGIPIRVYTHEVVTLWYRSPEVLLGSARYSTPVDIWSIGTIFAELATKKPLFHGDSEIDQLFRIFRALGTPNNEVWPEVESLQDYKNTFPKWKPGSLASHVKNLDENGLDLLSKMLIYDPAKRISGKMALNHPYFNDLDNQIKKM

With `Cc1c(I)c(=O)n(C2CCCC2)c2nc(Nc3ccc(N4CCNCC4)cc3)ncc12` as the compound, how does the pIC50 [1] read?
Its pIC50 is under 6.44.

And the pIC50 [2]?
The pIC50 was over 7.70.

What about the pIC50 [3] of the same compound?
The pIC50 was under 6.44.

With `Cc1c([124I])c(=O)n(C2CCCC2)c2nc(Nc3ccc(N4CCNCC4)cn3)ncc12` as the compound, how does the remaining at 0.5 h [4] read?
The remaining at 0.5 h was 98%.

What about the remaining at 24 h [5] of the same compound?
The remaining at 24 h was 97%.

What about the SUV (Lung) of the same compound?
Its SUV is 8.43.

And the SUV (Kidney)?
The SUV was over 3.2.

What about the remaining at 0.5 h [6] of the same compound?
The remaining at 0.5 h was 94%.

What about the remaining at 24 h [7] of the same compound?
Its remaining at 24 h is 94%.

What about the remaining at 24 h [8] of the same compound?
Its remaining at 24 h is 95%.

And the remaining at 24 h [9]?
Its remaining at 24 h is 97%.

And the logD [10]?
The logD was 1.99.

And the Drug uptake (FaDu)?
Its Drug uptake is 900 %Idose.

And the SUV (Liver)?
Its SUV is over 3.2.

What about the remaining at 0.5 h [11] of the same compound?
The remaining at 0.5 h was 97%.

Which results are given for `Cc1c([124I])c(=O)n(C2CCCC2)c2nc(Nc3ccc(N4CCNCC4)cc3)ncc12`?
remaining at 0.5 h [4]: 93%; remaining at 24 h [5]: 96%; SUV (Lung): 8.67; SUV (Kidney): > 3.2; remaining at 0.5 h [6]: 93%; remaining at 24 h [7]: 94%; remaining at 24 h [8]: 86%; remaining at 24 h [9]: 94%; logD [10]: 2.77; Drug uptake (HT-29): 750 %Idose; SUV (Liver): > 3.2; remaining at 0.5 h [11]: 92%

With `O=c1ccc2cnc(Nc3ccc(N4CCC(CCCO)CC4)cc3)nc2n1C1CC2CCC1C2` (stereo not drawn) as the compound, how does the pIC50 [2] read?
The pIC50 was over 7.70.
